# Assay results as given in ChEMBL document CHEMBL3046880, “Syntheses and herbicidal activities of novel triazolinone derivatives” (J Agric Food Chem, 2008).
# Key:
# Assay type in all cases: functional
# [1] = system: Cerastium arvense; assay: Herbicidal activity against Cerastium arvense assessed as growth inhibition at 150 g of active ingredient/ha administered using post-emergence treatment measured 15 days post treatment protocol under greenhouse conditions
# Procedure, shortened: (§1)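 Test agents were formulated as 100 g/L emulsified concentrates (DMF solvent, TW-80 emulsifier), diluted with water and sprayed postemergence on pot-grown weeds. Seeds were sown 1-3 cm deep in clay soil (pH 6.5, 1.6% organic matter, 37.3% clay, CEC […]) and grown at 15–30 °C in a greenhouse. Dicots were treated at the two-leaf stage. Untreated and DMF-treated plants served as controls. Activity was scored visually 15 days after treatment.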
# [2] = system: Eclipta prostrata; assay: Herbicidal activity against Eclipta prostrata assessed as growth inhibition at 75 g of active ingredient/ha administered using post-emergence treatment measured 15 days post treatment protocol under greenhouse conditions; procedure, shortened: as §1
# [3] = system: Echinochloa crus-galli; assay: Herbicidal activity against Echinochloa crus-galli (barnyard grass) assessed as growth inhibition at 37.5 g of active ingredient/ha administered using post-emergence treatment measured 15 days post treatment protocol under greenhouse conditions; procedure, shortened: as §1
# [4] = system: Brassica juncea; assay: Herbicidal activity against Brassica juncea assessed as growth inhibition at 150 g of active ingredient/ha administered using post-emergence treatment measured 15 days post treatment protocol under greenhouse conditions; procedure, shortened: as §1
# [5] = system: Setaria viridis; assay: Herbicidal activity against Setaria viridis (green foxtail) assessed as growth inhibition at 75 g of active ingredient/ha administered using post-emergence treatment measured 15 days post treatment protocol under greenhouse conditions; procedure, shortened: as §1
# [6] = system: Cerastium arvense; assay: Herbicidal activity against Cerastium arvense assessed as growth inhibition at 37.5 g of active ingredient/ha administered using post-emergence treatment measured 15 days post treatment protocol under greenhouse conditions; procedure, shortened: as §1
# [7] = system: Setaria viridis; assay: Herbicidal activity against Setaria viridis (green foxtail) assessed as growth inhibition at 150 g of active ingredient/ha administered using post-emergence treatment measured 15 days post treatment protocol under greenhouse conditions; procedure, shortened: as §1
# [8] = system: Portulaca oleracea; assay: Herbicidal activity against Portulaca oleracea assessed as growth inhibition at 37.5 g of active ingredient/ha administered using post-emergence treatment measured 15 days post treatment protocol under greenhouse conditions; procedure, shortened: as §1
# [9] = system: Amaranthus retroflexus; assay: Herbicidal activity against Amaranthus retroflexus assessed as growth inhibition at 150 g of active ingredient/ha administered using post-emergence treatment measured 15 days post treatment protocol under greenhouse conditions; procedure, shortened: as §1
# [10] = system: Eclipta prostrata; assay: Herbicidal activity against Eclipta prostrata assessed as growth inhibition at 37.5 g of active ingredient/ha administered using post-emergence treatment measured 15 days post treatment protocol under greenhouse conditions; procedure, shortened: as §1
# [11] = system: Senna tora; assay: Herbicidal activity against Senna tora assessed as growth inhibition at 150 g of active ingredient/ha administered using post-emergence treatment measured 15 days post treatment protocol under greenhouse conditions; procedure, shortened: as §1
# [12] = system: Chenopodium album; assay: Herbicidal activity against Chenopodium album assessed as growth inhibition at 75 g of active ingredient/ha administered using post-emergence treatment measured 15 days post treatment protocol under greenhouse conditions; procedure, shortened: as §1
# [13] = system: Chenopodium album; assay: Herbicidal activity against Chenopodium album assessed as growth inhibition at 150 g of active ingredient/ha administered using post-emergence treatment measured 15 days post treatment protocol under greenhouse conditions; procedure, shortened: as §1
# [14] = system: Senna tora; assay: Herbicidal activity against Senna tora assessed as growth inhibition at 75 g of active ingredient/ha administered using post-emergence treatment measured 15 days post treatment protocol under greenhouse conditions; procedure, shortened: as §1
# [15] = system: Digitaria sanguinalis; assay: Herbicidal activity against Digitaria sanguinalis (hairy crabgrass) assessed as growth inhibition at 150 g of active ingredient/ha administered using post-emergence treatment measured 15 days post treatment protocol under greenhouse conditions; procedure, shortened: as §1
# [16] = system: Brassica juncea; assay: Herbicidal activity against Brassica juncea assessed as growth inhibition at 75 g of active ingredient/ha administered using post-emergence treatment measured 15 days post treatment protocol under greenhouse conditions; procedure, shortened: as §1
# [17] = system: Chenopodium album; assay: Herbicidal activity against Chenopodium album assessed as growth inhibition at 37.5 g of active ingredient/ha administered using post-emergence treatment measured 15 days post treatment protocol under greenhouse conditions; procedure, shortened: as §1
# [18] = system: Portulaca oleracea; assay: Herbicidal activity against Portulaca oleracea assessed as growth inhibition at 75 g of active ingredient/ha administered using post-emergence treatment measured 15 days post treatment protocol under greenhouse conditions; procedure, shortened: as §1
# [19] = system: Setaria viridis; assay: Herbicidal activity against Setaria viridis (green foxtail) assessed as growth inhibition at 37.5 g of active ingredient/ha administered using post-emergence treatment measured 15 days post treatment protocol under greenhouse conditions; procedure, shortened: as §1
# [20] = system: Portulaca oleracea; assay: Herbicidal activity against Portulaca oleracea assessed as growth inhibition at 150 g of active ingredient/ha administered using post-emergence treatment measured 15 days post treatment protocol under greenhouse conditions; procedure, shortened: as §1
# [21] = system: Brassica juncea; assay: Herbicidal activity against Brassica juncea assessed as growth inhibition at 37.5 g of active ingredient/ha administered using post-emergence treatment measured 15 days post treatment protocol under greenhouse conditions; procedure, shortened: as §1
# [22] = system: Digitaria sanguinalis; assay: Herbicidal activity against Digitaria sanguinalis (hairy crabgrass) assessed as growth inhibition at 75 g of active ingredient/ha administered using post-emergence treatment measured 15 days post treatment protocol under greenhouse conditions; procedure, shortened: as §1
# [23] = system: Echinochloa crus-galli; assay: Herbicidal activity against Echinochloa crus-galli (barnyard grass) assessed as growth inhibition at 75 g of active ingredient/ha administered using post-emergence treatment measured 15 days post treatment protocol under greenhouse conditions; procedure, shortened: as §1
# [24] = system: Senna tora; assay: Herbicidal activity against Senna tora assessed as growth inhibition at 37.5 g of active ingredient/ha administered using post-emergence treatment measured 15 days post treatment protocol under greenhouse conditions; procedure, shortened: as §1
# [25] = system: Echinochloa crus-galli; assay: Herbicidal activity against Echinochloa crus-galli (barnyard grass) assessed as growth inhibition at 150 g of active ingredient/ha administered using post-emergence treatment measured 15 days post treatment protocol under greenhouse conditions; procedure, shortened: as §1
# [26] = system: Amaranthus retroflexus; assay: Herbicidal activity against Amaranthus retroflexus assessed as growth inhibition at 37.5 g of active ingredient/ha administered using post-emergence treatment measured 15 days post treatment protocol under greenhouse conditions; procedure, shortened: as §1
# [27] = system: Cerastium arvense; assay: Herbicidal activity against Cerastium arvense assessed as growth inhibition at 75 g of active ingredient/ha administered using post-emergence treatment measured 15 days post treatment protocol under greenhouse conditions; procedure, shortened: as §1
# [28] = system: Digitaria sanguinalis; assay: Herbicidal activity against Digitaria sanguinalis (hairy crabgrass) assessed as growth inhibition at 37.5 g of active ingredient/ha administered using post-emergence treatment measured 15 days post treatment protocol under greenhouse conditions; procedure, shortened: as §1
# [29] = system: Amaranthus retroflexus; assay: Herbicidal activity against Amaranthus retroflexus assessed as growth inhibition at 75 g of active ingredient/ha administered using post-emergence treatment measured 15 days post treatment protocol under greenhouse conditions; procedure, shortened: as §1
smiles,measurement,setting,value
Cc1nn(-c2cc(NS(C)(=O)=O)c(Cl)cc2Cl)c(=O)n1C(F)F [SULFENTRAZONE],growth inhibition (GI),[1],100%
same,growth inhibition (GI),[2],100%
same,growth inhibition (GI),[3],50%
same,growth inhibition (GI),[4],100%
same,growth inhibition (GI),[5],50%
same,growth inhibition (GI),[6],>80%
same,growth inhibition (GI),[7],>80%
same,growth inhibition (GI),[8],100%
same,growth inhibition (GI),[9],100%
same,growth inhibition (GI),[10],100%
same,growth inhibition (GI),[11],>80%
same,growth inhibition (GI),[12],100%
same,growth inhibition (GI),[13],100%
same,growth inhibition (GI),[14],>80%
same,growth inhibition (GI),[15],<50%
same,growth inhibition (GI),[16],100%
same,growth inhibition (GI),[17],100%
same,growth inhibition (GI),[18],100%
same,growth inhibition (GI),[19],<50%
same,growth inhibition (GI),[20],100%
same,growth inhibition (GI),[21],>80%
same,growth inhibition (GI),[22],50%
same,growth inhibition (GI),[23],50%
same,growth inhibition (GI),[24],>80%
same,growth inhibition (GI),[25],<50%
same,growth inhibition (GI),[26],100%
same,growth inhibition (GI),[27],100%
same,growth inhibition (GI),[28],50%
same,growth inhibition (GI),[29],100%
